{"source": "paper PMC3269097", "about": "(Journal of Medicinal Chemistry, 2011)", "key": {"[1]": {"target": "human GluK2 (Homo sapiens, UniProt Q13002)", "sequence (Q13002 32-908)": "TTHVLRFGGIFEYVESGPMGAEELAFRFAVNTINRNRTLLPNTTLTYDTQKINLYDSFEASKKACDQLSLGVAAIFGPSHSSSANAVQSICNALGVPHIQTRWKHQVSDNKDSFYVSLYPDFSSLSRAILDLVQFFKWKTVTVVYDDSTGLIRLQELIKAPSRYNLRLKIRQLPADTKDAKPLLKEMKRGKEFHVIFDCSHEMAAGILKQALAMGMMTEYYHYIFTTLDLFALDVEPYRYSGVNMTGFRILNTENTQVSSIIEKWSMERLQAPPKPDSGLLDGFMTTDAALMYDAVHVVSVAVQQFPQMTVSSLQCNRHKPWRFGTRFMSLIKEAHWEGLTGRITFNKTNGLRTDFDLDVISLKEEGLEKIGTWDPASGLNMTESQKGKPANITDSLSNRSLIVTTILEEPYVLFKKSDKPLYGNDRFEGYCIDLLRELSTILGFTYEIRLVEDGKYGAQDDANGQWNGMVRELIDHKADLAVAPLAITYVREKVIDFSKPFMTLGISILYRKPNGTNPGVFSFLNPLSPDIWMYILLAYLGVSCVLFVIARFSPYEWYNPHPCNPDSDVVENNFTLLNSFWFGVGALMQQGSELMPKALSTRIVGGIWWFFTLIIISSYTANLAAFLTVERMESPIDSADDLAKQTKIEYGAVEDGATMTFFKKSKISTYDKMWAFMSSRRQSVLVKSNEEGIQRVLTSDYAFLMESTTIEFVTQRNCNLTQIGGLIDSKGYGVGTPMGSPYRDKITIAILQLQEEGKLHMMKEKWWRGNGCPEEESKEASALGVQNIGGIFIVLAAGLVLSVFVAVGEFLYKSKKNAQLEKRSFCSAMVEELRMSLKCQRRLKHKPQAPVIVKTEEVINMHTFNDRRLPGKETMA", "format": "cell-based", "conditions": "tested at a concentration of 100 μM", "outline": "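HEK293 cells stably expressing homomeric human GluK2(Q), passaged no more than 20 times. Ca2+ influx read by fluorescence plate reader with concanavalin A present. Test compound is added over a range of concentrations, then L-glutamate plus antagonist (final glutamate 10 μM). Curves are fitted with slope fixed at 1 and top/bottom fixed at 100%/0% inhibition. KB is derived from IC50 by Cheng-Prusoff.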"}, "[2]": {"target": "GluN1a/GluN2A NMDAR (Rattus norvegicus, UniProt Q00959)", "format": "cell-based", "conditions": "at a concentration of 100 μM"}, "[3]": {"target": "GluN1a/GluN2A NMDAR (Rattus norvegicus, UniProt P35439+Q00959)", "format": "cell-based"}, "[4]": {"target": "GluN1a/GluN2B NMDAR (Rattus norvegicus, UniProt P35439+Q00960)", "format": "cell-based"}, "[5]": {"target": "GluN1a/GluN2B NMDAR (Rattus norvegicus, UniProt Q00960)", "format": "cell-based", "conditions": "at a concentration of 100 μM"}, "[6]": {"assay": "Solubility observations", "format": "physicochemical", "conditions": "for water solubility: at higher concentrations"}, "[7]": {"system": "AMPARs", "conditions": "competition binding assays; ref [5c]; cited from earlier work"}, "[8]": {"system": "male Wistar rats with partial saphenous nerve ligation injury (PSNI)", "assay": "Nociceptive behaviour in rats, partial saphenous nerve ligation injury", "format": "in vivo, rat", "outline": "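Male Wistar rats (~250 g) habituated to testing, tested before saphenous nerve injury. Test compound or vehicle given i.p. (n=5/group), testing starts 15 min later. Von Frey hairs applied to the plantar hindpaw (≤5 s, five times per paw, both paws); thresholds taken from stimulus-response curves. Radiant-heat withdrawal latency is the mean of three stimulations per paw.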"}, "[9]": {"target": "T1, human GluK1 (Homo sapiens, UniProt P39086)", "T1 sequence (P39086 31-905 isoform P39086-2 limits assumed)": "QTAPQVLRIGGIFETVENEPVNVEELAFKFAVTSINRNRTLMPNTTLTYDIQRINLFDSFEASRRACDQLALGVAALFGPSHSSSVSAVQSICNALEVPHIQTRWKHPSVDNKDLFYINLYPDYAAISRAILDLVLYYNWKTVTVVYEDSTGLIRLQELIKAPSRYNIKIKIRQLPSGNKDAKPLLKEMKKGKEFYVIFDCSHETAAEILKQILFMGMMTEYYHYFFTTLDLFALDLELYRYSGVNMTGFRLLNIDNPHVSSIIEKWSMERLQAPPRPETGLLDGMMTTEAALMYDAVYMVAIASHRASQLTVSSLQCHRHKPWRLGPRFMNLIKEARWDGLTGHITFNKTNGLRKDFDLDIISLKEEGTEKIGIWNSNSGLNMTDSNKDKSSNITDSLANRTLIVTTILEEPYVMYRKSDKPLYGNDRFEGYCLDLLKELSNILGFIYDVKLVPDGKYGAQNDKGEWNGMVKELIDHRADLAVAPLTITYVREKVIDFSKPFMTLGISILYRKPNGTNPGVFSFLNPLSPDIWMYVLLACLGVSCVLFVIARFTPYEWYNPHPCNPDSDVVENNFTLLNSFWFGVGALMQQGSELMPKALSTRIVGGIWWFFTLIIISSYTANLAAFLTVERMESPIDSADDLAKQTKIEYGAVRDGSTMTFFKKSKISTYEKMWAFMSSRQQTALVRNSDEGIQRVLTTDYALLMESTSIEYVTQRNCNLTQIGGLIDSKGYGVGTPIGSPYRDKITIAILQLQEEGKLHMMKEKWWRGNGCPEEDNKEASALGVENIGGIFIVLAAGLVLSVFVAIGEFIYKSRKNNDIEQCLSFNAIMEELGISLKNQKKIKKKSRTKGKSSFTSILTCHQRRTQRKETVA", "format": "cell-based", "conditions": "from KB values"}, "[10]": {"target": "T1, human GluK1", "assay": "Electrophysiological assay", "format": "cell-based", "conditions": "electrophysiological assays", "outline": "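Whole-cell patch clamp at −70 mV on HEK293 cells stably expressing homomeric human GluK1 or GluK3. Cells are bathed in HBS pH 7.4 at 20°C and lifted into a piezo-driven theta tube. 30 mM glutamate is applied for 100 ms every 20 s. Antagonist is added to both barrels for about 2 min, giving 5 concentrations per cell, each averaged over 6 sweeps. IC50 values are reported with 95% confidence intervals.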"}, "[11]": {"target": "GluK3 A660S mutant receptor (Homo sapiens, UniProt Q13003, A691S)", "assay": "[3H]kainate competition binding to GluK3 A660S mutant membranes", "conditions": "18i 100 μM, 300 μM, 1 mM; 20 nM [3H]kainate; compared with wild type", "outline": "(§1)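 Filtration binding on human GluK3a membranes. Wildtype comes from stably transfected HEK293 (hygromycin); the A660S mutant is transiently PEI-transfected for 48 h. Membranes are prepared by hypotonic sonication and washed in 50 mM Tris-citrate pH 7.4. Assay uses 20 nM [3H]kainate, with 1 mM kainate defining non-specific binding. Test compound at 100 μM, 300 μM and 1 mM; three experiments in triplicate.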"}, "[12]": {"system": "native AMPARs", "format": "cell-based, rat", "conditions": "100 μM, n=4", "outline": "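Field EPSPs in transverse rat hippocampal slices (400 μm), perfused at 29°C. Mossy fibers stimulated via the dentate granule cell layer every 60 s. Responses averaged every 2 min and measured as 20–80% slope. Test compound at 100 μM perfused for 30 min. Results expressed as % of control slope, mean ± s.e.m., n=4, compared by Student's t test.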"}, "[13]": {"target": "wildtype (WT) GluK3 (Homo sapiens, UniProt Q13003)", "assay": "[3H]kainate competition binding to wildtype GluK3 membranes", "conditions": "18i 100 μM, 300 μM, 1 mM; 20 nM [3H]kainate", "outline": "as §1"}, "[14]": {"target": "GluN1a/GluN2D NMDAR (Rattus norvegicus, UniProt Q62645)", "sequence (Q62645 28-1323, other chains not shown)": "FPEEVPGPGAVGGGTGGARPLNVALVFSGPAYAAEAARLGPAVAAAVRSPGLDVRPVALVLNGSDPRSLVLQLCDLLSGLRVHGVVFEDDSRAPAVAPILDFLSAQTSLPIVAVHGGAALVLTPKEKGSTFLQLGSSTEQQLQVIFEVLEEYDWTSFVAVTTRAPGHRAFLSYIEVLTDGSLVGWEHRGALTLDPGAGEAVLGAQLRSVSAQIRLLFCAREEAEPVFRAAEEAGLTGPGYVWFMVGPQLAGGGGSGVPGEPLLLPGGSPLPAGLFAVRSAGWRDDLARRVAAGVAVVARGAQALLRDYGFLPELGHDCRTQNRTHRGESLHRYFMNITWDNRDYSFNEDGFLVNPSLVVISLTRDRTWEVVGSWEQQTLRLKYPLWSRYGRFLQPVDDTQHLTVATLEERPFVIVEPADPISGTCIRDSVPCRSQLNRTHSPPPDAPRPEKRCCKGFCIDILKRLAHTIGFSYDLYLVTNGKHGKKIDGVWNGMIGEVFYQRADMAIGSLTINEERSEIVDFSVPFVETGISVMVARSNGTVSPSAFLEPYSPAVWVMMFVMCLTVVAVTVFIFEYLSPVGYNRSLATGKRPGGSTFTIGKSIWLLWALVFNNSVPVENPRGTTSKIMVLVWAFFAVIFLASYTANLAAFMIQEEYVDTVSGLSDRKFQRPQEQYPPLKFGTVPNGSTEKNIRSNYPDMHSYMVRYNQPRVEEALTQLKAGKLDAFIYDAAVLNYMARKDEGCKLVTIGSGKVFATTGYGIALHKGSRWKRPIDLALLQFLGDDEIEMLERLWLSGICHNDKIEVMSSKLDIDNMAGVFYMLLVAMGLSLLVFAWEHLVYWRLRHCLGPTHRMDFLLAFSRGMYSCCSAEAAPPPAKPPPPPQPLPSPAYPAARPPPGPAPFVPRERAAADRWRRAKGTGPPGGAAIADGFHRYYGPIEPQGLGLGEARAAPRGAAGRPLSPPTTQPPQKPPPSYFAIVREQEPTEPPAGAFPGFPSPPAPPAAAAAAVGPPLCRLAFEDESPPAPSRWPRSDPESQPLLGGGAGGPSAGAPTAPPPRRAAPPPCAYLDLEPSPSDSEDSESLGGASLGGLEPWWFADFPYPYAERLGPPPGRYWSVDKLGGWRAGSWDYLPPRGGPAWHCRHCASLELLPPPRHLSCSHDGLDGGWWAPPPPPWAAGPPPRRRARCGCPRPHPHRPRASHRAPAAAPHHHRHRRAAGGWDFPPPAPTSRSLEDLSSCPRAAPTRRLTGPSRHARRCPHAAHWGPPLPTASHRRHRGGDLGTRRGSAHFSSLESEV", "format": "cell-based"}, "[15]": {"target": "GluN1a/GluN2C NMDAR (Rattus norvegicus, UniProt P35439+Q00961)", "sequence (Q00961 20-1237, other chains not shown)": "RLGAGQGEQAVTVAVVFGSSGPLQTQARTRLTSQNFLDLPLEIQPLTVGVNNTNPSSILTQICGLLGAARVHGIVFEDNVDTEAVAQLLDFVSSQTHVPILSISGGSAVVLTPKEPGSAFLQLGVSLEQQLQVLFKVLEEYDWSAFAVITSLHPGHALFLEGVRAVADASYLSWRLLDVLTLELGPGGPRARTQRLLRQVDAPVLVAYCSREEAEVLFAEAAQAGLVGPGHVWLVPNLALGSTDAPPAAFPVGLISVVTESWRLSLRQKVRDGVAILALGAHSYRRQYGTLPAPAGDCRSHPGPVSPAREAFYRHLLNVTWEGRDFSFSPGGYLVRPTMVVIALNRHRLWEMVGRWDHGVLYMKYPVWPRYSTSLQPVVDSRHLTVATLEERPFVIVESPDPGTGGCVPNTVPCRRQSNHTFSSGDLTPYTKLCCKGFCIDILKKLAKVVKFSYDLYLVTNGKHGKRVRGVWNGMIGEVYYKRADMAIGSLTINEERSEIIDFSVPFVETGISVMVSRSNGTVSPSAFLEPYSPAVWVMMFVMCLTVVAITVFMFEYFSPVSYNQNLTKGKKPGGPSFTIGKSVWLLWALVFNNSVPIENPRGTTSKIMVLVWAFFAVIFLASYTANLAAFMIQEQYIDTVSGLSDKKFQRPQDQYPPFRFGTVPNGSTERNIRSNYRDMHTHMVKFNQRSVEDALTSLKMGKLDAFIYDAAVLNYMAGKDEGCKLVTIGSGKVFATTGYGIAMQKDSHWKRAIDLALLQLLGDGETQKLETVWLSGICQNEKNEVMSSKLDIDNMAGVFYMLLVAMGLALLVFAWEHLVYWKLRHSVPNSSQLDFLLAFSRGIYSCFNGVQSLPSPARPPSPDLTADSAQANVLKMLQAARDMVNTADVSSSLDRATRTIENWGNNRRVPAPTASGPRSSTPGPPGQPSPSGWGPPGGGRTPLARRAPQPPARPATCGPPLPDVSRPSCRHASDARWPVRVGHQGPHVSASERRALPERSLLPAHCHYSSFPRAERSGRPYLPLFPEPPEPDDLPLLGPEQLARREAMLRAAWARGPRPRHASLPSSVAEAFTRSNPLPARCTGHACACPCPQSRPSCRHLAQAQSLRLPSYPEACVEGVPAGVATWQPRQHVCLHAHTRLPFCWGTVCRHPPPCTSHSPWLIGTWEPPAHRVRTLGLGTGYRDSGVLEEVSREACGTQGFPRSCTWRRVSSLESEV", "format": "cell-based"}, "[16]": {"target": "GluN1a/GluN2D NMDAR (Rattus norvegicus, UniProt P35439+Q62645)", "sequence (Q62645 28-1323, other chains not shown)": "as the sequence (Q62645 28-1323, other chains not shown) above", "format": "cell-based"}}}
{"smiles": "O=C(O)[C@H]1NCCN(C(=O)c2ccc3cc(I)ccc3c2)[C@H]1C(=O)O", "note": "(relative stereo) [Compound 18c, (2R*,3S*)-1-(6-Iodonaphthalene-2-carbonyl)piperazine-2,3-dicarboxylic acid]", "values": [{"measurement": "GluK2 antagonist activity", "setting": "[1]", "value": "no GluK2 antagonist activity"}]}
{"smiles": "O=C(O)[C@H]1NCCN(C(=O)c2ccc3cc(-c4ccccc4)ccc3c2)[C@H]1C(=O)O", "note": "(relative stereo) [Compound 18d, (2R*,3S*)-1-(6-Phenylnaphthalene-2-carbonyl)piperazine-2,3-dicarboxylic acid]", "values": [{"measurement": "antagonism of GluN2A", "setting": "[2]", "value": "30–37%"}, {"measurement": "IC50", "setting": "[3]", "value": "> 100", "unit": "µM"}, {"measurement": "GluK2 antagonist activity", "setting": "[1]", "value": "no GluK2 antagonist activity"}, {"measurement": "IC50", "setting": "[4]", "value": "> 100", "unit": "µM"}, {"measurement": "antagonism of GluN2B", "setting": "[5]", "value": "30–37%"}, {"measurement": "solubility in electrophysiological recording buffer", "setting": "[6]; 300 μM, room temperature, visible light scattering", "value": "insoluble at high concentrations"}, {"measurement": "water solubility", "setting": "[6]", "value": "poor water solubility"}]}
{"smiles": "O=C(O)[C@H]1NCCN(C(=O)c2ccc3cc(Br)c4ccccc4c3c2)[C@H]1C(=O)O", "note": "(relative stereo) [Compound 18h, (2R*,3S*)-1-(9-Bromophenanthrene-3-carbonyl)piperazine-2,3-dicarboxylic acid]", "values": [{"measurement": "inhibition of [3H]AMPA binding", "setting": "[7]", "value": "only very weak inhibitors"}]}
{"smiles": "O=C(O)[C@H]1NCCN(C(=O)c2ccc3cc(I)c4ccccc4c3c2)[C@H]1C(=O)O", "note": "(relative stereo) [Compound 18i, (2R*,3S*)-1-(9-Iodophenanthrene-3-carbonyl)piperazine-2,3-dicarboxylic acid]", "values": [{"measurement": "thermal withdrawal latency to radiant heat", "setting": "[8]; 30 mg/kg i.p., acute, day 7 after PSNI, n=5 per group", "value": "increased thermal withdrawal latency in these animals above baseline values"}, {"measurement": "mechanical withdrawal threshold (mechanical allodynia)", "setting": "[8]; 30 mg/kg i.p., acute, day 7 after PSNI, versus vehicle, n=5 per group", "value": "completely reversed the drop in mechanical withdrawal threshold"}, {"measurement": "antinociceptive effects in normal animals", "setting": "[8]; normal animals before nerve injury (not shown)", "value": "exerted antinociceptive effects"}, {"measurement": "fold higher affinity for GluK1 compared to 18c", "setting": "[9]", "value": 1.7, "unit": "fold"}, {"measurement": "fold lower IC50 for GluK1 versus GluK3", "setting": "[10]", "value": "> 100", "unit": "fold"}, {"measurement": "inhibition of [3H]kainate binding to A660S point mutant of GluK3", "setting": "[11]", "value": "more potently inhibited"}, {"measurement": "AMPAR mediated fEPSP response in the presence of compound, % of slope", "setting": "[12]; 30 min perfusion, control 100 ± 2%, mean ± s.e.m.", "value": "99 ± 2", "unit": "%"}, {"measurement": "antagonist activity on AMPAR mediated EPSPs in CA3 region of the hippocampus", "setting": "[12]", "value": "no antagonist activity"}, {"measurement": "inhibition of [3H]kainate binding to wild type GluK3", "setting": "[13]", "value": "low binding affinity"}]}
{"smiles": "O=C(O)C1NCCN(C(=O)c2ccc3c(ccc4ccccc43)c2)C1C(=O)O", "note": "(single isomer, unassigned; (+)) [(+)-4, (+)-1-(Phenanthrene-2-carbonyl)piperazine-2,3-dicarboxylic acid]", "values": [{"measurement": "fold lower affinity for GluN2D than the (−)-4 isomer", "setting": "[14]", "value": 50, "unit": "fold"}]}
{"smiles": "O=C(O)C1NCCN(C(=O)c2ccc3c(ccc4ccccc43)c2)C1C(=O)O", "note": "(stereo not drawn) [(±)-4]", "values": [{"measurement": "GluK2 antagonist activity", "setting": "[1]", "value": "no GluK2 antagonist activity"}]}
{"smiles": "O=C(O)[C@@H]1[C@H](C(=O)O)NCCN1C(=O)c1ccc2c(ccc3ccccc32)c1", "note": "[(−)-4, (−)-1-(Phenanthrene-2-carbonyl)piperazine-2,3-dicarboxylic acid]", "values": [{"measurement": "GluK2 antagonist activity", "setting": "[1]", "value": "no GluK2 antagonist activity"}, {"measurement": "fold higher affinity for GluK1 than the (+)-4 enantiomer", "setting": "[9]", "value": 27, "unit": "fold"}]}
{"smiles": "O=C(O)[C@H]1NCCN(C(=O)c2ccc3ccc4ccccc4c3c2)[C@H]1C(=O)O", "note": "[Compound 5]", "values": [{"measurement": "GluK2 antagonist activity", "setting": "[1]", "value": "no GluK2 antagonist activity"}, {"measurement": "inhibition of [3H]AMPA binding", "setting": "[7]", "value": "only very weak inhibitors"}, {"measurement": "selectivity for GluN2D versus GluK1", "setting": "[14]; GluN2D Ki versus GluK1 KB", "value": "around 10 fold"}]}
{"smiles": "O=C(O)[C@H]1NCCN(C(=O)c2ccc(C#Cc3ccccc3)cc2)[C@H]1C(=O)O", "note": "[Compound 18k]", "values": [{"measurement": "GluK2 antagonist activity", "setting": "[1]", "value": "no GluK2 antagonist activity"}, {"measurement": "inhibition of [3H]AMPA binding", "setting": "[7]", "value": "only very weak inhibitors"}]}
{"smiles": "O=C(O)[C@H]1NCCN(C(=O)c2ccc(/N=N/c3ccccc3)cc2)[C@H]1C(=O)O", "note": "[Compound 18l]", "values": [{"measurement": "GluK2 antagonist activity", "setting": "[1]", "value": "no GluK2 antagonist activity"}, {"measurement": "inhibition of [3H]AMPA binding", "setting": "[7]", "value": "only very weak inhibitors"}]}
{"smiles": "O=C(O)c1ccc2cc(C(=O)N3CCN[C@H](C(=O)O)[C@@H]3C(=O)O)ccc2c1", "note": "[Compound 19]", "values": [{"measurement": "IC50", "setting": "[3]", "value": "> 100", "unit": "µM"}, {"measurement": "IC50", "setting": "[4]", "value": "> 100", "unit": "µM"}, {"measurement": "IC50", "setting": "[15]", "value": "> 100", "unit": "µM"}, {"measurement": "IC50", "setting": "[16]", "value": "> 100", "unit": "µM"}]}
{"smiles": "O=C(O)c1ccc(-c2ccc(C(=O)N3CCN[C@H](C(=O)O)[C@@H]3C(=O)O)cc2)cc1", "note": "[Compound 20]", "values": [{"measurement": "IC50", "setting": "[4]", "value": "> 100", "unit": "µM"}, {"measurement": "fold lower affinity for GluK1 compared to 34b", "setting": "[9]", "value": 5, "unit": "fold"}, {"measurement": "water solubility", "setting": "[6]", "value": "poor water solubility"}, {"measurement": "IC50", "setting": "[15]", "value": "> 100", "unit": "µM"}]}
{"smiles": "O=C(O)[C@H]1NCCN(C(=O)c2ccc(CCc3ccccc3)cc2)[C@H]1C(=O)O", "note": "[Compound 21]", "values": [{"measurement": "IC50", "setting": "[3]", "value": "> 100", "unit": "µM"}, {"measurement": "IC50", "setting": "[4]", "value": "> 100", "unit": "µM"}, {"measurement": "fold lower affinity for GluK1 compared to 34b", "setting": "[9]", "value": "approximately 2 fold"}, {"measurement": "fold lower affinity for GluK1 compared to (±)-4", "setting": "[9]", "value": 9, "unit": "fold"}, {"measurement": "IC50", "setting": "[15]", "value": "> 100", "unit": "µM"}, {"measurement": "IC50", "setting": "[16]", "value": "> 100", "unit": "µM"}, {"measurement": "antagonism of GluN2D", "setting": "[14]; at a concentration of 100 μM", "value": "~ 10%"}]}
{"smiles": "O=C(O)[C@H]1NCCN(C(=O)c2ccc(-c3ccccc3)cc2)[C@H]1C(=O)O", "note": "[Compound 34b]", "values": [{"measurement": "GluK2 antagonist activity", "setting": "[1]", "value": "no GluK2 antagonist activity"}]}
{"smiles": "O=C(O)[C@@H]1NCCN(C(=O)c2ccc3c(ccc4ccccc43)c2)[C@H]1C(=O)O", "note": "[Compound 34d]", "values": [{"measurement": "fold lower affinity for GluK1 compared to (±)-4", "setting": "[9]", "value": 8, "unit": "fold"}]}
{"smiles": "O=C(O)[C@H]1NCCN(C(=O)c2ccc3c(ccc4cc(Br)ccc43)c2)[C@H]1C(=O)O", "note": "[Compound 34e]", "values": [{"measurement": "GluK2 antagonist activity", "setting": "[1]", "value": "no GluK2 antagonist activity"}]}
{"smiles": "O=C(O)[C@H]1NCCN(Cc2ccc3c(ccc4ccccc43)c2)[C@H]1C(=O)O", "note": "[Compound 34f]", "values": [{"measurement": "fold lower affinity for GluK1 compared to (±)-4", "setting": "[9]", "value": 5, "unit": "fold"}]}
{"smiles": "O=C(O)[C@H]1NCCN(C(=O)c2ccc3c(c2)CCc2ccccc2-3)[C@H]1C(=O)O", "note": "[Compound 34g]", "values": [{"measurement": "GluK2 antagonist activity", "setting": "[1]", "value": "no GluK2 antagonist activity"}]}
